From ChEMBL document CHEMBL1153534, “Design and synthesis of androgen receptor antagonists with bulky side chains for overcoming antiandrogen resistance” (J Med Chem, 2009)
Calls of active or inactive are those of the source. The calls are words filed in the database; no cut-off is given here.

Columns and labels:
LNCaP = assay: Cytotoxicity against human LNCAP cells after 72 hrs by MTT assay; format: functional, cell-based
CWR22R = assay: Cytotoxicity against human 22Rv1 cells after 72 hrs by MTT assay; format: functional, cell-based; settings: 22Rv1, 72 h
PC-3 = assay: Cytotoxicity against human PC3 cells after 72 hrs by MTT assay; format: functional, cell-based; settings: Homo sapiens, PC-3, 72 h; read-out: IC50
[1] = tested on: Androgen receptor (Homo sapiens), P10275 [T878A]; assay: Activity in human PC3 cells expressing androgen receptor T877A mutant assessed as ARE-dependent transactivation at 0.1 uM after 24 hrs by luciferase reporter gene assay in absence of DHT; format: cell-based; settings: PC-3
Outline: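 PC-3 cells, which lack endogenous AR, transiently transfected with plasmids expressing human AR (WT, T877A, W741C or H874Y) plus an ARE-driven MMTV-luc reporter. Cells were treated with or without 0.1 nM DHT. Firefly luciferase was standardized to a Renilla control and normalized to the 0.1 nM DHT signal. Mean ± sd.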

[2] = biological target: T1, Progesterone receptor (Homo sapiens) (UniProt P06401); assay: Antagonist activity at human PR B-form expressed in human PC3 cells assessed as inhibition of R5020-induced transactivation at 0.1 uM after 24 hrs by luciferase reporter gene assay; format: functional, cell-based; settings: PC-3
T1 sequence (whole entry): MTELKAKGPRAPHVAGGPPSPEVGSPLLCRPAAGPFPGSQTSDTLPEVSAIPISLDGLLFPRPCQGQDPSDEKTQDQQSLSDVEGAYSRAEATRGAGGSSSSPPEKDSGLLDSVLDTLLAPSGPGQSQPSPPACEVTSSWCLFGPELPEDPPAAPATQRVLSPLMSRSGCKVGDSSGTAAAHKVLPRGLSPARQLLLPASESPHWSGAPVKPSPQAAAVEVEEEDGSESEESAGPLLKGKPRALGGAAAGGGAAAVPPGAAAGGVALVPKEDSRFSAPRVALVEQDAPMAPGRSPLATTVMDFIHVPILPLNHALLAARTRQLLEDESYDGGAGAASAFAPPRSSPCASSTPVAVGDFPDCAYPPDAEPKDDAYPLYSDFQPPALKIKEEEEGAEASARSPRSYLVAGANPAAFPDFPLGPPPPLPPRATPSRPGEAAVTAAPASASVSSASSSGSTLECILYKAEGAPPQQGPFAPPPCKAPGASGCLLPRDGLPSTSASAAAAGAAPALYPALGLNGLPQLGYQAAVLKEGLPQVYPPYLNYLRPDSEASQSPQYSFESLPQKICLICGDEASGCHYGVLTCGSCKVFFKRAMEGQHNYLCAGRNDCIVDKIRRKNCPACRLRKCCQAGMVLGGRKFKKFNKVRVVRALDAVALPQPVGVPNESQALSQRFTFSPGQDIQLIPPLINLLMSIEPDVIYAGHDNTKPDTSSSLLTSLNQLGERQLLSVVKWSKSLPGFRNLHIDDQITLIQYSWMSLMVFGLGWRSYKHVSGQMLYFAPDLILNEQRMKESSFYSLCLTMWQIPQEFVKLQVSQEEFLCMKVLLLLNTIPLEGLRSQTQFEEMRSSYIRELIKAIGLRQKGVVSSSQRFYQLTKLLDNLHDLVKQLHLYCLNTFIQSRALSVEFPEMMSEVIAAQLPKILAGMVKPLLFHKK
Outline: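 PC-3 cells carrying a luciferase reporter for transactivation by the human PR B form. Antagonist mode used 10 nM R5020 as the agonist. Agonist mode ran in the absence of R5020. Luciferase read-out.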

Chain of Androgen receptor (Homo sapiens), P10275 [T878A] (P10275 whole entry T878A): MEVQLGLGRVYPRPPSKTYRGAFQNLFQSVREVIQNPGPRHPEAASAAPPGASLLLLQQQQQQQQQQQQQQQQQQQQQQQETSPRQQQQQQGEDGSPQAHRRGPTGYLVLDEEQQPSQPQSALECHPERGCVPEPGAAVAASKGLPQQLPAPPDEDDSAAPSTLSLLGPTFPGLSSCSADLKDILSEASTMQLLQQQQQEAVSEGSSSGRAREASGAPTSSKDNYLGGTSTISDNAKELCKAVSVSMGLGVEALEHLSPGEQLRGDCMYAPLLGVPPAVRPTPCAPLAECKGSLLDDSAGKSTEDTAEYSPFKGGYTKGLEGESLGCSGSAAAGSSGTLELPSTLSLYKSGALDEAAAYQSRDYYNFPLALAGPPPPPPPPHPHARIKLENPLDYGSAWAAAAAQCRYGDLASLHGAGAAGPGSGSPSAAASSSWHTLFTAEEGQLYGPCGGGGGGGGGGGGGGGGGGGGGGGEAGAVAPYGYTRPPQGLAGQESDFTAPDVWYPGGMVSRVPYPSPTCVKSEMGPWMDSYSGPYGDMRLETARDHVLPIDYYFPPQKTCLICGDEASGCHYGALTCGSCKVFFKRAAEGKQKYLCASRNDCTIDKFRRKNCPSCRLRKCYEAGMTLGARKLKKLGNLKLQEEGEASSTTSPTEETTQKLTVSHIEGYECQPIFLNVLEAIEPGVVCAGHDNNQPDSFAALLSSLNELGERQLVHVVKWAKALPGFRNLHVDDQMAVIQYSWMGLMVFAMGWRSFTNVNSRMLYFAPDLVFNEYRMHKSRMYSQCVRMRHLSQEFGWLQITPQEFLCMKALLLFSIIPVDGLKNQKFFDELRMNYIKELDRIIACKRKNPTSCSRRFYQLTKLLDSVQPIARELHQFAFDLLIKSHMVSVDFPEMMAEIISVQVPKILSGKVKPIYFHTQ

- Activity [1]: inactive
- Activity [2]: inactive
Compound: COc1cc(/C=C(\C(=O)/C=C/C2=C(C)CCCC2(C)C)C(=O)/C=C/c2ccc(O)c(OC)c2)ccc1O
- IC50 (LNCaP): 1300 nM
- IC50 (CWR22R): 2200 nM
- IC50 (PC-3): 4200 nM
